# Measurements published in ChEMBL document CHEMBL4346672, “Antimicrobial and KPC/AmpC inhibitory activity of functionalized benzosiloxaboroles” (Eur J Med Chem, 2019).
# Calls of active or inactive are those of the source. The calls are words filed in the database; no cut-off is given here.
# What was measured:
# [1] = system: Serratia marcescens; assay: Antibacterial activity against Serratia marcescens ATCC 13880 measured after 18 hrs by CLSI broth dilution method; type: functional; settings: ATCC 13880, 18 h
# Outline: (§1)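 Broth MIC in Mueller-Hinton II broth following CLSI, compounds dissolved in DMSO. Strains subcultured twice on tryptic soy agar before testing. Growth read after 35 °C, 18 h.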
# [2] = Dissociation constant, pKa1 of compound in 0.1 M NaOH by potentiometric analysis; type: physicochemical
# [3] = system: Candida parapsilosis; assay: Antifungal activity against Candida parapsilosis ATCC 22019 assessed as decrease in fungal cell growth at 0.78 to 12.5 mg/L incubated for 24 hrs by CLSI broth dilution method; type: functional; settings: Lodderomyces parapsilosis, ATCC 22019, 24 h
# Outline: (§2)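 Yeast broth dilution in RPMI 1640 with 2% glucose, compounds in DMSO. Yeasts pre-grown on Sabouraud dextrose agar. Growth read after 35 °C, 24 h.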
# [4] = system: Candida tropicalis; assay: Antifungal activity against Candida tropicalis IBA 171 assessed as decrease in fungal cell growth at 0.78 to 12.5 mg/L incubated for 24 hrs by CLSI broth dilution method; type: functional; settings: IBA 171, 24 h; outline: as §2
# [5] = system: Meyerozyma guilliermondii; assay: Antifungal activity against Candida guilliermondii IBA 155 assessed as decrease in fungal cell growth at 0.78 to 12.5 mg/L incubated for 24 hrs by CLSI broth dilution method; type: functional; settings: IBA 155, 24 h; outline: as §2
# [6] = system: Saccharomyces cerevisiae; assay: Antifungal activity against Saccharomyces cerevisiae ATCC 9763 assessed as decrease in fungal cell growth at 0.78 to 12.5 mg/L incubated for 24 hrs by CLSI broth dilution method; type: functional; settings: ATCC 9763, 24 h
# Outline: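 Yeast strain subcultured on Sabouraud dextrose agar for 24–48 h at 30 °C before testing. Compounds dissolved in DMSO.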
# [7] = system: Pichia kudriavzevii; assay: Antifungal activity against Candida krusei ATCC 6258 assessed as diameter of zone inhibition incubated for 24 hrs by CLSI disc diffusion method; type: functional
# Outline: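 Yeast disc diffusion on Mueller-Hinton agar supplemented with 2% glucose and 0.5 mg/L methylene blue. Compounds in DMSO. Yeasts subcultured on Sabouraud dextrose agar before testing. Zones read after 35 °C, 24 h.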
# [8] = system: Staphylococcus epidermidis; assay: Antibacterial activity against Staphylococcus epidermidis ATCC 12228 measured after 18 hrs by CLSI broth dilution method; type: functional; settings: ATCC 12228, 18 h; outline: as §1
# [9] = system: Enterococcus faecalis; assay: Antibacterial activity against Enterococcus faecalis ATCC 29212 measured after 18 hrs by CLSI broth dilution method; type: functional; settings: ATCC 29212, 18 h; outline: as §1
# [10] = system: Bacillus subtilis; assay: Antibacterial activity against Bacillus subtilis ATCC 6633 assessed as diameter of zone inhibition measured after 18 hrs by CLSI disc diffusion method; type: functional
# Outline: (§3)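 Disc diffusion on Mueller-Hinton II agar. Compounds dissolved in DMSO. Strains stored at -80 °C and subcultured twice on tryptic soy agar before testing. Inhibition zones read after 35 °C, 18 h.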
# [11] = system: Proteus mirabilis; assay: Antibacterial activity against Proteus mirabilis ATCC 12453 measured after 18 hrs by CLSI broth dilution method; type: functional; settings: ATCC 12453, 18 h; outline: as §1
# [12] = system: Enterobacter cloacae; assay: Antibacterial activity against Enterobacter cloacae DSM 6234 measured after 18 hrs by CLSI broth dilution method; type: functional; settings: DSM 6234, 18 h; outline: as §1
# [13] = system: Proteus mirabilis; assay: Antibacterial activity against Proteus mirabilis ATCC 12453 assessed as diameter of zone inhibition measured after 18 hrs by CLSI disc diffusion method; type: functional; outline: as §3
# [14] = system: Stenotrophomonas maltophilia; assay: Antibacterial activity against Stenotrophomonas maltophilia ATCC 13637 assessed as diameter of zone inhibition measured after 18 hrs by CLSI disc diffusion method; type: functional; outline: as §3
# [15] = system: Enterobacter cloacae; assay: Antibacterial activity against Enterobacter cloacae DSM 6234 assessed as fold reduction of MIC in presence of efflux pump inhibitor PAbetaN incubated for 18 hrs by broth microdilution method; type: functional
# Outline: (§4)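 MICs determined with and without PAβN at 50 mg/L in Mueller-Hinton broth containing 1 mM MgSO₄. 2-fold serial dilutions per CLSI. Fold change taken from the paired MICs after 35 °C, 18 h.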
# [16] = system: Stenotrophomonas maltophilia; assay: Antibacterial activity against Stenotrophomonas maltophilia ATCC 13637 assessed as fold reduction of MIC in presence of efflux pump inhibitor PAbetaN incubated for 18 hrs by broth microdilution method; type: functional; outline: as §4
# [17] = system: Klebsiella pneumoniae; assay: Inhibition of beta lactamase KPC-2 in Klebsiella pneumoniae 75 assessed as potentiation of ceftazidime-induced antibacterial activity by measuring ceftazidime MIC at 16 mg/L incubated for 18 hrs by broth dilution method (reference value: […] mg/L)
# [18] = target: Class A carbapenemase KPC-2 (Escherichia coli) (UniProt A8DS27); assay: Inhibition of beta lactamase KPC-2 in Escherichia coli 76 assessed as potentiation of ceftazidime-induced antibacterial activity by measuring ceftazidime MIC at 16 mg/L incubated for 18 hrs by broth dilution method (reference value: >[…] mg/L)
# [19] = target: Class A carbapenemase KPC-2 (Escherichia coli) (UniProt A8DS27); assay: Inhibition of beta lactamase KPC-2 in Escherichia coli 76 assessed as potentiation of meropenem-induced antibacterial activity by measuring meropenem MIC at 16 mg/L incubated for 18 hrs by broth dilution method (reference value: >[…] mg/L)
# [20] = system: Escherichia coli; assay: Inhibition of beta lactamase KPC-3 in Escherichia coli 82 TR assessed as potentiation of meropenem-induced antibacterial activity by measuring meropenem MIC at 16 mg/L incubated for 18 hrs by broth dilution method (reference value: 2 mg/L)
# [21] = system: Klebsiella pneumoniae; assay: Inhibition of beta lactamase KPC-3 in Klebsiella pneumoniae 83 assessed as potentiation of meropenem-induced antibacterial activity by measuring meropenem MIC at 16 mg/L incubated for 18 hrs by broth dilution method (reference value: […] mg/L)
# [22] = system: Serratia marcescens; settings: ATCC 13880
# [23] = system: Staphylococcus aureus; assay: Bactericidal activity against Staphylococcus aureus ATCC 6538P measured after 18 hrs by CLSI broth dilution method; type: functional
# Outline: (§5)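 Strains stored at -80 °C and subcultured twice on tryptic soy agar before testing. Compounds dissolved in DMSO. […] MBC then determined per CLSI recommendations.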
# [24] = system: Staphylococcus epidermidis; assay: Bactericidal activity against Staphylococcus epidermidis ATCC 12228 measured after 18 hrs by CLSI broth dilution method; type: functional; settings: ATCC 12228, 18 h; outline: as §5
# [25] = system: Enterococcus faecalis; assay: Bactericidal activity against Enterococcus faecalis ATCC 29212 measured after 18 hrs by CLSI broth dilution method; type: functional; settings: ATCC 29212, 18 h; outline: as §5
SMILES,MIC [1] [µg/mL],pKa [2],MIC [3] [µg/mL],MIC [4] [µg/mL],MIC [5] [µg/mL],MIC [6] [µg/mL],diameter of the inhibition zone (DIZ) [7],MIC [8] [µg/mL],MIC [9] [µg/mL],diameter of the inhibition zone (DIZ) [10] [mm],MIC [11] [µg/mL],MIC [12] [µg/mL],diameter of the inhibition zone (DIZ) [13],diameter of the inhibition zone (DIZ) [14],fold change (FC) [15],fold change (FC) [16],DIZ [22],MBC [23] [µg/mL],MBC [24] [µg/mL],other results
C[Si]1(C)OB(O)c2c(F)c3c(c(F)c21)B(O)OC3,400,4.7,> 400,> 400,> 400,> 400,inactive,6.25,25,29,200,200,inactive,15 mm,8,8,inactive,–,–,MIC [17]: 64 µg/mL; MIC [18]: > 64 µg/mL; MIC [19]: > 64 µg/mL; MIC [20]: 2 µg/mL; MIC [21]: 32 µg/mL
C[Si]1(C)OB(O)c2c(F)c(F)c(F)c(F)c21,> 400,4.7,50,1.56,50,25,13 mm,100,200,20,400,> 400,11 mm,25 mm,32,16,inactive,–,–,MIC [17]: 64 µg/mL; MIC [18]: > 64 µg/mL; MIC [19]: > 64 µg/mL; MIC [20]: 2 µg/mL; MIC [21]: 32 µg/mL
C[Si]1(C)OB(O)c2ccc(Cl)c(Cl)c21,> 400,6,12.5,3.12,25,6.25,29 mm,6.25,25,33,> 400,> 400,inactive,13 mm,64,32,inactive,100,50,MBC [25]: 400 µg/mL
C[Si]1(C)OB(O)c2ccc(C(F)(F)F)cc21,> 400,6.6,100,25,200,200,13 mm,25,50,47,> 400,> 400,inactive,14 mm,16,16,inactive,100,50,MBC [25]: 50 µg/mL
C[Si]1(C)OB(O)c2ccc(Cl)cc21,> 400,7.3,25,6.25,25,6.25,26 mm,25,100,34,> 400,> 400,inactive,19 mm,64,16,inactive,400,50,–
C[Si]1(C)OB(O)c2ccc(C=O)c(F)c21,> 400,5.4,400,200,> 400,> 400,inactive,50,400,22,> 400,> 400,inactive,inactive,16,16,inactive,100,100,–
C[Si]1(C)OB(O)c2c(C=O)cc(F)c(F)c21,> 400,5.2,100,200,400,100,inactive,100,400,18,> 400,> 400,inactive,inactive,64,4,inactive,100,400,–
